Data from ChEMBL document CHEMBL1125422, “Low molecular weight proteins as carriers for renal drug targeting. Preparation of drug-protein conjugates and drug-spacer derivatives and their catabolism in renal cortex homogenates and lysosomal lysates” (J Med Chem, 1992).

Experiments:
Rattus norvegicus [1] = species on record: Rattus norvegicus; test: (§1) Lysozyme-conjugated prodrugs: in vitro stability at pH 5; type: functional
In short: (§2)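 Conjugate incubated 24 h in pH 5.0 buffer, pH 7.4 buffer, or plasma buffered at pH 7.4. Samples were deproteinized with ACN, MeOH or 2 N HCl, centrifuged, and analyzed by RP-HPLC against an internal standard. Release is % parent drug = parent/(parent + derivative) from IS-normalized peak-area ratios, mean of at least two separate incubations.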

Rattus norvegicus [2] = species on record: Rattus norvegicus; test: (§3) Lysozyme-conjugated prodrugs: in vitro stability at pH 7.4; type: functional; in short: as §2
Rattus norvegicus [3] = species on record: Rattus norvegicus; test: as §1; type: ADME; in short: as §2
Rattus norvegicus [4] = species on record: Rattus norvegicus; test: as §3; type: functional; in short: as §2; remark: listed apart in the source
Rattus norvegicus [5] = species on record: Rattus norvegicus; test: as §3; type: functional; in short: as §2; remark: listed apart in the source
Rattus norvegicus [6] = species on record: Rattus norvegicus; test: as §1; type: functional; in short: as §2; remark: listed apart in the source
Rattus norvegicus [7] = species on record: Rattus norvegicus; test: as §3; type: functional; in short: as §2; remark: listed apart in the source

| SMILES | Drug release (Rattus norvegicus [1]) | Drug release (Rattus norvegicus [2]) | Drug release (Rattus norvegicus [3]) | Drug release (Rattus norvegicus [4]) | Drug release (Rattus norvegicus [5]) | Drug release (Rattus norvegicus [6]) | Drug release (Rattus norvegicus [7]) |
| --- | --- | --- | --- | --- | --- | --- | --- |
| COc1ccc2cc(C(C)C(=O)N[C@@H](CC(C)C)C(=O)NCC(=O)NCC(=O)O)ccc2c1 (stereo in doubt; 1o) | 0% | 0% | 0% | 0% | – | – | – |
| C[C@@H](NC(=O)C(Cc1ccccc1)NC(=O)OCc1ccccc1)C(=O)O (stereo partly specified) | 100% | 100% | 0% | 0% | 100% | 100% | – |
| COc1ccc2cc(C(C)C(=O)N[C@@H](Cc3ccc(O)cc3)C(=O)NCC(=O)NCC(=O)O)ccc2c1 (stereo in doubt; 1e) | <1% | <1% | < 1% | <1% | <1% | <1% | <1% |
| O=C(O)CNC(=O)c1ccccc1 [HIPPURIC ACID] | 0% | 0% | 0% | 0% | – | – | – |
| O=C(N[C@@H](Cc1ccc(O)cc1)C(=O)O)c1ccccc1 | 0% | 0% | 0% | 0% | – | – | – |
| CC(C)C[C@H](N)C(=O)Nc1ccc2ccccc2c1 | 100% | 100% | 0% | 0% | 100% | 100% | – |
| CC(C)C[C@H](N)C(=O)Nc1nc2nc(N)nc(N)c2nc1-c1ccccc1 | <5% | <5% | 0% | 0% | – | – | – |
| O=C(N[C@@H](Cc1ccccc1)C(=O)O)c1ccccc1 | 0% | 0% | 0% | 0% | – | – | – |
| COc1ccc2cc(C(C)C(=O)N[C@@H](CCCN=C(N)N)C(=O)O)ccc2c1 (stereo partly specified) | 0% | 0% | 0% | 0% | – | – | – |
| COc1ccc2cc(C(C)C(=O)N[C@@H](CCC(=O)O)C(=O)O)ccc2c1 (stereo partly specified) | 0% | 0% | 0% | 0% | – | – | – |
| COc1ccc2cc(C(C)C(=O)OCC(=O)O)ccc2c1 (stereo unspecified) | 81% | 8% | 1% | 2% | 5% | 45% | 8% |
| COc1ccc2cc(C(C)C(=O)O[C@@H](C)C(=O)O)ccc2c1 (stereo in doubt) | 2% | – | 1.1% | 6.9% | – | 2% | 6.8% |
| COc1ccc2cc(C(C)C(=O)NCCCC[C@H](N)C(=O)O)ccc2c1 (stereo partly specified) | 0% | 0% | 0% | 0% | 0% | 0% | 0% |
| COc1ccc2c(c1)c(CC(=O)N[C@@H](CCC(=O)O)C(=O)O)c(C)n2C(=O)c1ccc(Cl)cc1 | 0% | 0% | 0% | 0% | – | – | – |
| COc1ccc2cc(C(C)C(=O)N[C@@H](CC(C)C)C(=O)NCC(=O)NCC(=O)O)ccc2c1 (stereo in doubt; 1c) | <1% | <1% | < 1% | <1% | <1% | <1% | <1% |
| COc1ccc2c(c1)c(CC(=O)N[C@@H](Cc1ccccc1)C(=O)O)c(C)n2C(=O)c1ccc(Cl)cc1 | 0% | 0% | 0% | 0% | – | – | – |
| O=C(O)CC[C@H](NC(=O)c1ccccc1)C(=O)O | 0% | 0% | 0% | 0% | – | – | – |
| O=C(N[C@@H](Cc1c[nH]c2ccccc12)C(=O)O)c1ccccc1 | 0% | 0% | 0% | 0% | – | – | – |
| CC(C)C[C@H](NC(=O)c1ccccc1)C(=O)O | 0% | 0% | 0% | 0% | – | – | – |
| COc1ccc2cc(C(C)C(=O)N[C@@H](Cc3ccc(O)cc3)C(=O)NCC(=O)NCC(=O)O)ccc2c1 (stereo in doubt; 1p) | 0% | 0% | 0% | 0% | – | – | – |
| N=C(N)NCCC[C@H](NC(=O)c1ccccc1)C(=O)O | 0% | 0% | 0% | 0% | – | – | – |
